The record followed here is PubChem BioAssay AID1480 (NMMLSC, 2009).

Some of the results follow. Unmarked numbers belong to inactive results. Calls of active or inactive are those of the source.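 The calls were made as follows: active = fluorescence in ABCG2-expressing cells above the plate's control-well mean plus 3 SD (cut at about 15 in these data); inactive = the rest.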

This test in a line: green-channel fluorescence of compounds in IgMXP3 cells – cell-based, 488/530 nm, flow cytometry, artefact control for ABC transporter inhibitor project, confirmation (AID 1480).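 Also: median cell fluorescence with compound minus that of DMSO-treated control cells.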 The note with it: compound autofluorescence 488/530 nm, at 6.6 µM, stronger effect = higher value. Summed up: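 Test system: drug-resistant ABCG2-expressing IgMXP3 cells, unlabeled with substrate / Medium: assay buffer supplied with a JC-1 mitochondrial potential kit / Probe or stimulus: none, JC-1 pump substrate omitted from wells / Compound dosing: single dose, test compound at 6.6 µM final / Schedule: 10 min compound exposure at 25 °C / Signal: high-throughput flow cytometry, green FL1 channel fluorescence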
As for `Cc1ccc(-n2c(SCC(=O)Nc3ncc(Cl)cc3Cl)nc3ccccc32)cc1`, the fluorescence was -0.59.

Turning to `COc1cccc(NC(=O)c2ccc(Cn3cc([N+](=O)[O-])cn3)o2)c1`, the fluorescence is 9.06.

In the case of `Cc1ccc(OCC(O)CN2CCN(CC(O)COc3ccc(C)cc3Cl)CC2)c(Cl)c1` (stereo not drawn), the fluorescence was 31.2 (active).

In the case of `COc1ccc(C)cc1NC(=O)C(Sc1ccccc1)c1ccccc1` (stereo not drawn), the fluorescence is -1.74.

`C/C(=N\Nc1ncc(Cl)cc1Cl)c1ccc(S(=O)(=O)NCc2ccco2)cc1`: the fluorescence was -1.09.

With `CCOCC(=O)Nc1sc2c(c1C(=O)OCC)CCCC2`, the fluorescence is 3.96.

With `CCOC(=O)c1sc(NC(=O)CSc2nnc(-c3ccco3)o2)c(C(=O)OCC)c1C`, the fluorescence is 2.51.

With `CCN1/C(=C/c2ccc3ccc(C)cc3[n+]2CC)Sc2ccccc21`, the fluorescence is 228 (active).

Take `O=C(Cc1c[nH]c2ccccc12)N/N=C/c1cccc(F)c1`: the fluorescence was -0.24.

As for `COc1ccc(-n2c(C)cc(C(=O)COC(=O)c3cc(OC)c(OC)cc3NC(=O)c3cccs3)c2C)cc1`, the fluorescence is 1.61.

With `Cc1c(CCOC(=O)CC23CC4CC(CC(C)(C4)C2)C3)sc[n+]1Cc1ccc([N+](=O)[O-])cc1`, the fluorescence was -1.69.

Turning to `C=CCn1c(SCCOc2ccc(OC)cc2)nnc1C(NC(=O)c1ccc(OC)cc1)C(C)C` (stereo not drawn), the fluorescence was 65.8 (active).

Turning to `Cc1cccc2cc(CN(Cc3cccs3)C(c3nnnn3C3CCCC3)C(C)C)c(=O)[nH]c12` (stereo not drawn), the fluorescence is -2.04.
